Source: ChEMBL document CHEMBL1123290, “Synthesis, antimalarial activity, and quantitative structure-activity relationships of tebuquine and a series of related 5-[(7-chloro-4-quinolinyl)amino]-3-[(alkylamino)methyl] [1,1'-biphenyl]-2-ols and N omega-oxides” (1986)

Columns and labels:
Assay type in all cases: functional
Plasmodium berghei [1] = experiment: Change in mean survival time of Plasmodium berghei infected mice (Mus musculus) on 1.25 mg/kg subcutaneous dose
Plasmodium berghei [2] = experiment: Difference in mean survival time of Plasmodium berghei infected mice (Mus musculus) after 10 mg/kg subcutaneous dose
Plasmodium berghei [3] = experiment: Change in mean survival time for control (average 6.2 days) versus treated mice (Mus musculus) after 160 mg/kg subcutaneous dose
Plasmodium berghei [4] = experiment: Change in mean survival time of Plasmodium berghei infected mice (Mus musculus) after […] subcutaneous dose
Plasmodium berghei [5] = experiment: Change in mean survival time for control (average 6.2 days) versus treated mice (Mus musculus) after 20 mg/kg subcutaneous dose
Plasmodium berghei [6] = experiment: Change in mean survival time for control (average 6.2 days) versus treated mice (Mus musculus) after 320 mg/kg subcutaneous dose
Plasmodium berghei [7] = experiment: Change in mean survival time for control (average 6.2 days) versus treated mice (Mus musculus) after 40 mg/kg subcutaneous dose
Plasmodium berghei [8] = experiment: Change in mean survival time of Plasmodium berghei infected mice (Mus musculus) after 5 mg/kg subcutaneous dose
Plasmodium berghei [9] = experiment: Change in mean survival time in control (average 6.2 days) versus treated mice (Mus musculus) after 80 mg/kg subcutaneous dose
Mus musculus [10] = experiment: Delta MST, difference in mean survival time of the control mice (an average of 6.2 days) from the mean survival time of the treated mice after a single dose of (mg/kg sc) 1.25
Plasmodium berghei [11] = experiment: Antimalarial activity as 60-day survivors in Plasmodium berghei infected mice (Mus musculus) after single 160mg/kg subcutaneous dose 72 hr post infection
Outline: (§1)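 Mice were infected with a normal drug-sensitive Plasmodium berghei strain. At 72 h postinfection each received one subcutaneous dose of compound dissolved or suspended in peanut oil, in five-mouse groups per dose. The read-out was the number of mice alive at 60 days postinfection, which were scored as cured.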

Plasmodium berghei [12] = experiment: Antimalarial activity as 60-day survivors in infected mice (Mus musculus) after single 20 mg/kg subcutaneous dose 72hr post infection; outline: as §1
Plasmodium berghei [13] = experiment: Antimalarial activity as 60-day survivors in infected mice (Mus musculus) after single 320mg/kg subcutaneous dose 72 hr post infection; outline: as §1
Mus musculus [14] = experiment: Antimalarial activity, administered as a single subcutaneous dose of 40 mg/kg, 72 hrs post infection measured as number of mice (Mus musculus) surviving at 60 days post infection; outline: as §1
Mus musculus [15] = experiment: Antimalarial activity, administered as a single subcutaneous dose of 640 mg/kg, 72 hrs post infection measured as number of mice (Mus musculus) surviving at 60 days post infection; outline: as §1
Mus musculus [16] = experiment: Antimalarial activity, administered as a single subcutaneous dose of 80 mg/kg, 72 hrs post infection measured as number of mice (Mus musculus) surviving at 60 days post infection; outline: as §1
Plasmodium berghei [17] = experiment: Antimalarial activity in primary screen
Plasmodium berghei [18] = experiment: Change in mean survival time for control (average 6.2 days) versus treated mice (Mus musculus) 72 hrs after 5 mg/kg subcutaneous dose
Plasmodium berghei [19] = experiment: Change in mean survival time for control (average 6.2 days) versus treated mice (Mus musculus) 72 hrs after 640 mg/kg subcutaneous dose
Plasmodium berghei [20] = experiment: Change in mean survival time for control (average of 6.2 days) versus treated mice (Mus musculus) 72 hrs after 80 mg/kg subcutaneous dose
Plasmodium berghei [21] = experiment: (§2) Change in mean survival time for control (average 6.2 days) versus treated mice (Mus musculus) 72 hrs after […] subcutaneous dose
Plasmodium berghei [22] = experiment: Change in mean survival time for control (average 6.2 days) versus treated mice (Mus musculus) 72 hrs after 10 mg/kg subcutaneous dose
Plasmodium berghei [23] = experiment: Change in mean survival time for control (average 6.2 days) versus treated mice (Mus musculus) 72 hrs after 160 mg/kg subcutaneous dose
Plasmodium berghei [24] = experiment: Change in mean survival time for control (average 6.2 days) versus treated mice (Mus musculus) 72 hrs after […] subcutaneous dose
Plasmodium berghei [25] = experiment: Change in mean survival time for control (average 6.2 days) versus treated mice (Mus musculus) 72 hrs after 20 mg/kg subcutaneous dose
Plasmodium berghei [26] = experiment: Change in mean survival time for control (average 6.2 days) versus treated mice (Mus musculus) 72 hrs after 320 mg/kg subcutaneous dose
Plasmodium berghei [27] = experiment: Difference in mean survival time in mice (Mus musculus) (control = 6.2 days) after single 40mg/kg subcutaneous dose 72hr post infection
Mus musculus [28] = experiment: Antimalarial activity of compound administered as a single subcutaneous dose of 10mg/kg, 72 hrs post infection measured as number of mice (Mus musculus) surviving at 60 days post infection; outline: as §1
Mus musculus [29] = experiment: Antimalarial activity of compound administered as a single subcutaneous dose of 5mg/kg, 72-h postinfection measured as number of mice (Mus musculus) surviving at 60 days postinfection; outline: as §1
Mus musculus [30] = experiment: Antimalarial activity of compound administered as a single subcutaneous dose of 40 mg/kg, 72-h postinfection measured as number of mice (Mus musculus) surviving at 60 days postinfection; outline: as §1
Plasmodium berghei [31] = experiment: as §2; remark: listed apart in the source
Mus musculus [32] = experiment: Antimalarial activity of compound administered as a single subcutaneous dose of 20 mg/kg, 72 hrs post infection measured as number of mice (Mus musculus) surviving at 60 days post infection; outline: as §1
Mus musculus [33] = experiment: Antimalarial activity of compound administered as a single subcutaneous dose of 320 mg/kg, 72 hrs post infection measured as number of mice (Mus musculus) surviving at 60 days post infection; outline: as §1
Mus musculus [34] = experiment: Antimalarial activity of compound administered as a single subcutaneous dose of 80mg/kg, 72-h postinfection measured as number of mice (Mus musculus) surviving at 60 days postinfection; outline: as §1
Mus musculus [35] = experiment: Antimalarial activity of compound administered as a single subcutaneous dose of 160mg/kg, 72-h postinfection measured as number of mice (Mus musculus) surviving at 60 days postinfection; outline: as §1

## CCC(C)NCc1cc(Nc2cc[n+]([O-])c3cc(Cl)ccc23)cc(-c2ccc(Cl)cc2)c1O (stereo not given)
Plasmodium berghei [1]
  Delta MST: 0 days
Plasmodium berghei [2]
  Delta MST: 7.2 days
Plasmodium berghei [3]
  Delta MST: 14.6 days
Plasmodium berghei [4]
  Delta MST: 1.6 days
Plasmodium berghei [5]
  Delta MST: 22.6 days
Plasmodium berghei [6]
  Delta MST: 17.1 days
Plasmodium berghei [7]
  Delta MST: 21.3 days
Plasmodium berghei [8]
  Delta MST: 3.6 days
Plasmodium berghei [9]
  Delta MST: 23.6 days
Mus musculus [10]
  Delta MST: 0
Plasmodium berghei [11]
  No. of mice cured: 4
Plasmodium berghei [12]
  No. of mice cured: 3
Plasmodium berghei [13]
  No. of mice cured: 3
Mus musculus [14]
  No. of mice cured: 2
Mus musculus [15]
  No. of mice cured: 3
Mus musculus [16]
  No. of mice cured: 3

## CCN(CC)Cc1cc(Nc2ccnc3cc(Cl)ccc23)cc(-c2cccnc2)c1O
Plasmodium berghei [17]
  ED30: 31 mg/kg
Plasmodium berghei [18]
  Delta MST: 10.6 days
Plasmodium berghei [19]
  Delta MST: 34.8 days
Plasmodium berghei [20]
  Delta MST: 19.6 days
Plasmodium berghei [21]
  Delta MST: 1.8 days
Plasmodium berghei [22]
  Delta MST: 8.6 days
Plasmodium berghei [23]
  Delta MST: 18.8 days
Plasmodium berghei [24]
  Delta MST: 5.4 days
Plasmodium berghei [25]
  Delta MST: 13.6 days
Plasmodium berghei [26]
  Delta MST: 37.8 days
Plasmodium berghei [27]
  Delta MST: 20.3 days
Mus musculus [28]
  No. of mice cured: 1
Plasmodium berghei [11]
  No. of mice cured: 4
Plasmodium berghei [12]
  No. of mice cured: 1
Plasmodium berghei [13]
  No. of mice cured: 4
Mus musculus [14]
  No. of mice cured: 1
Mus musculus [29]
  No. of mice cured: 1
Mus musculus [15]
  No. of mice cured: 3
Mus musculus [16]
  No. of mice cured: 1

## CCC(C)NCc1cc(Nc2ccnc3cc(Cl)ccc23)cc(-c2ccc(Cl)cc2)c1O (stereo not given)
Plasmodium berghei [18]
  Delta MST: 11 days
Plasmodium berghei [20]
  Delta MST: 14 days
Plasmodium berghei [21]
  Delta MST: 0.2 days
Plasmodium berghei [22]
  Delta MST: 23.6 days
Plasmodium berghei [23]
  Delta MST: 14.2 days
Plasmodium berghei [24]
  Delta MST: 2 days
Plasmodium berghei [25]
  Delta MST: 21 days
Plasmodium berghei [26]
  Delta MST: 12.5 days
Plasmodium berghei [27]
  Delta MST: 15 days
Plasmodium berghei [12]
  No. of mice cured: 3
Plasmodium berghei [13]
  No. of mice cured: 1
Mus musculus [16]
  No. of mice cured: 3
Mus musculus [30]
  No. of mice cured: 4

## CC(C)(C)NCc1cc(Nc2cc[n+]([O-])c3cc(Cl)ccc23)cc(-c2ccc(Cl)cc2)c1O
Plasmodium berghei [1]
  Delta MST: 0 days
Plasmodium berghei [2]
  Delta MST: 26.3 days
Plasmodium berghei [3]
  Delta MST: 13.4 days
Plasmodium berghei [4]
  Delta MST: 0.2 days
Plasmodium berghei [5]
  Delta MST: 28.9 days
Plasmodium berghei [6]
  Delta MST: 13.9 days
Plasmodium berghei [7]
  Delta MST: 24.9 days
Plasmodium berghei [8]
  Delta MST: 11.4 days
Plasmodium berghei [9]
  Delta MST: 20.6 days
Mus musculus [10]
  Delta MST: 0
Plasmodium berghei [31]
  Delta MST: 13.9 days
Mus musculus [28]
  No. of mice cured: 1
Plasmodium berghei [11]
  No. of mice cured: 3
Plasmodium berghei [12]
  No. of mice cured: 4
Plasmodium berghei [13]
  No. of mice cured: 4
Mus musculus [14]
  No. of mice cured: 4
Mus musculus [29]
  No. of mice cured: 1
Mus musculus [15]
  No. of mice cured: 4
Mus musculus [16]
  No. of mice cured: 2

## CC(C)CNCc1cc(Nc2ccnc3cc(Cl)ccc23)cc(-c2ccc(Cl)cc2)c1O
Plasmodium berghei [18]
  Delta MST: 5.2 days
Plasmodium berghei [19]
  Delta MST: 13.4 days
Plasmodium berghei [21]
  Delta MST: 0.8 days
Plasmodium berghei [22]
  Delta MST: 14.8 days
Plasmodium berghei [23]
  Delta MST: 4.9 days
Plasmodium berghei [24]
  Delta MST: 2 days
Plasmodium berghei [25]
  Delta MST: 19.6 days
Plasmodium berghei [26]
  Delta MST: 11.3 days
Mus musculus [32]
  No. of mice cured: 2
Mus musculus [33]
  No. of mice cured: 2
Mus musculus [34]
  No. of mice cured: 5
Mus musculus [35]
  No. of mice cured: 2
Mus musculus [30]
  No. of mice cured: 5

## CC(C)(C)NCc1cc(Nc2ccnc3cc(Cl)ccc23)cc(-c2ccc(Cl)cc2)c1O [TEBUQUINE]
Plasmodium berghei [18]
  Delta MST: 11.4 days
Plasmodium berghei [19]
  Delta MST: 17.1 days
Plasmodium berghei [21]
  Delta MST: 0.3 days
Plasmodium berghei [23]
  Delta MST: 14.9 days
Plasmodium berghei [24]
  Delta MST: 2.3 days
Plasmodium berghei [25]
  Delta MST: 14.9 days
Plasmodium berghei [26]
  Delta MST: 16.4 days
Plasmodium berghei [27]
  Delta MST: 19.9 days
Mus musculus [28]
  No. of mice cured: 2
Plasmodium berghei [11]
  No. of mice cured: 2
Plasmodium berghei [12]
  No. of mice cured: 3
Plasmodium berghei [13]
  No. of mice cured: 1
Mus musculus [14]
  No. of mice cured: 4
Mus musculus [29]
  No. of mice cured: 1
Mus musculus [16]
  No. of mice cured: 3
